Hits are enriched below; roughly 5.3% of the tested compounds scored in any of these assays.
Mdm2 MdmX PPI – inhibitors of human Mdm2/MdmX interaction. O15151+Q00987. SaOS-2 split-luciferase Mdm2/MdmX complementation, luminescence. inhibition, % at 8 µM. actives 3% (n = 330,000). AID 485346;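 active = inhibition of at least 50% at 8 µM in the primary screen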
Target sequence (O15151 whole entry, looked up): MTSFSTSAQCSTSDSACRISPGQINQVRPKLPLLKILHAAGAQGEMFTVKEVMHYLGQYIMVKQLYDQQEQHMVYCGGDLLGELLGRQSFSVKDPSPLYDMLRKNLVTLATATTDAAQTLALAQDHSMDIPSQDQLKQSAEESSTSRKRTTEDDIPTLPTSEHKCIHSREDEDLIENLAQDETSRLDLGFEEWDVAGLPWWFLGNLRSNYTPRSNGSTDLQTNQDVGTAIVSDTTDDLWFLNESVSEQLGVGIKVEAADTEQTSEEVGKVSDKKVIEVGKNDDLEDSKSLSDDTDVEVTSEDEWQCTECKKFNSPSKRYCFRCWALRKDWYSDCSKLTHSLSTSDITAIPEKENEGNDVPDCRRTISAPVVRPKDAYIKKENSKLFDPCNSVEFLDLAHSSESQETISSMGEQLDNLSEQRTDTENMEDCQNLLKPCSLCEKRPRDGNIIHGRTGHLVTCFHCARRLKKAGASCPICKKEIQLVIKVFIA
Target sequence (Q00987 whole entry, looked up): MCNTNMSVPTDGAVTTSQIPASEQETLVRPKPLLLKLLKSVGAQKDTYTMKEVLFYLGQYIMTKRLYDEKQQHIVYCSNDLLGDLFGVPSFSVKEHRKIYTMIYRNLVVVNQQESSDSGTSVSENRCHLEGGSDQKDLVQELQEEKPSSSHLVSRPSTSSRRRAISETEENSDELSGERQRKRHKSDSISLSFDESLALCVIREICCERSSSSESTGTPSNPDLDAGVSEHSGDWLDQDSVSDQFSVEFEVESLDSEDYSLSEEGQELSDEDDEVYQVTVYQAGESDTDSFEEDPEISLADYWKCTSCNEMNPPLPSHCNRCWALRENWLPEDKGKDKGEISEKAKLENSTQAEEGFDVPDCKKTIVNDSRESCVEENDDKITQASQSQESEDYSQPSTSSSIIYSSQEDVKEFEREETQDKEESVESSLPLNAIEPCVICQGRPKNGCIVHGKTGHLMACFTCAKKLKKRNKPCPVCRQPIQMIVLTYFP
CSC inhib – cancer stem cell inhibition; cancer stem cell-like cells viability, luminescence; inhibition, % at 7.5 µM; actives 1.1% (n = 300,000); AID 2717; in the data active = inhibition above about 75%; tested in HMLE shEcad cells
Beta cell apopt – beta cell apoptosis inhibition. INS-1E cytokine-induced death, ATP luminescence, 48 h; percent of positive-control rescue, neutral wells zero. protection from apoptosis, % (no concentration beside the values). actives 0.8% (n = 300,000). AID 435005;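 active = Every replicate reaches about 75%, or at least half do and their mean reaches it too, limit read from the data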;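 note: higher means more ATP so stronger rescue from cytokine killing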
T cruzi repl – T. cruzi replication inhibition. T. cruzi beta-gal in NIH3T3, luminescence, 90 h. inhibition, % (concentration not given with the values). actives 1.4% (n = 300,000);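 active = mean inhibition across valid replicates above about 55%, limit read from the data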;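 note: signal also drops with host cell toxicity which is not excluded here; higher percent means less beta-gal luminescence so fewer parasites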
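assay system = mouse NIH/3T3 fibroblasts infected with β-gal-expressing T. cruzi Tulahuen C4 | input = 5,000 NIH/3T3 host cells per well | buffer or medium = DMEM plus 2% FBS | timing = 3 h host attachment, then at least 90 h co-culture | measured by = GalScreen luminescence, 60 min | evaluation = luminescence reflecting intracellular parasite burden, expressed as percent inhibition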
Calb FLC – C. albicans growth modulation with fluconazole | C. albicans CaCi-2 (fluconazole-resistant clinical isolate) + fluconazole, Alamar Blue growth, 48 h | growth inhibition, % (no concentration beside the values) | actives 0.57% (n = 300,000);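 active = growth inhibition above about 58% in most replicates, limit read from the data, passing the limit was not always enough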;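 note: all wells also contain fluconazole at 8 µg/ml as a sub-toxic cotreatment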
NLRP3 yeast inh – NALP3 inhibition in yeast. Yeast reconstituted NLRP3/ASC/caspase-1, beta-gal luminescence, 24 h. inhibition, % at 10 µM. actives 0.39% (n = 330,000). AID 2825;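 active = inhibition of 50% or more; inactive = inhibition below 50%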
Mdm2 MdmX conf – human Mdm2/MdmX binding inhibition, confirmed. luminescent assay. shares compounds with Mdm2 MdmX PPI. inhibition, % at 8 µM. actives 55% (n = 10,000); in the data active = inhibition above about 40%
FLuc counter – inhibits full-length luciferase, flagging false Mdm2/MdmX hits | SaOS-2 full-length luciferase counterscreen, luminescence | AID 504607 | shares compounds with Mdm2 MdmX PPI | actives 77% (n = 6,200) | inhibition, % at 8 µM;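 active = mean inhibition at 8 µM reaching about 37%, which flags the compound as non-specific, limit read from the data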;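 note: p53-null SaOS-2 cells with luciferase driven by a doxycycline-inducible promoter; compound on cells about two nights before reading with doxycycline added after day one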
Large screens that a line does not name were inactive (follow-up assays come after a bar, where shown).

Cc1cccc(NC(=O)[C@H](Cc2c[nH]c3ccccc23)NC(=O)[C@@H]2Cc3ccccc3CN2)c1	Mdm2 MdmX PPI 95 (no result: Beta cell apopt) | Mdm2 MdmX conf 79 | FLuc counter inactive
Cc1cc(NC(=O)CSc2nc3ccccc3c(=O)n2C(C)c2ccccc2)no1 (centres undefined)	Mdm2 MdmX PPI 72 | Mdm2 MdmX conf inactive
CC1=C(C(=O)OCc2ccc3c(c2)OCO3)C(c2ccc(Cl)cc2)NC(=O)N1 (centres undefined)	Mdm2 MdmX PPI 84 (no result: CSC inhib, Beta cell apopt) | Mdm2 MdmX conf 92 | FLuc counter 51
NS(=O)(=O)c1ccc(CCNC(=O)c2cc(-c3ccccn3)nc3ccc(Br)cc23)cc1	Mdm2 MdmX PPI 76.9 | Mdm2 MdmX conf inactive
Cc1cc(Nc2cccc([N+](=O)[O-])c2)c2ccccc2n1	none
Cc1ccc(NC(=O)Nn2cnnc2)c(C)c1	none
Cc1c(C(=O)OC/C(O)=C(\C#N)c2nc3ccccc3[nH]2)oc2ccccc12	none
Cc1cc(C)cc(NC(=O)CSc2nc3[nH]ncc3c(=O)[nH]2)c1	Mdm2 MdmX PPI 60 (no result: Beta cell apopt) | Mdm2 MdmX conf 62 | FLuc counter 50
CN(C)N1C(N)=C(C#N)C(c2cccc3ccccc23)C2=C1CC(c1ccccc1)CC2=O (centres undefined)	Mdm2 MdmX PPI 63.5, CSC inhib 80.1 | Mdm2 MdmX conf 62.7 | FLuc counter 42.5
COc1ccc(C(=O)Nc2ccc(-c3nnn(CC(=O)NCc4ccco4)n3)cc2)cc1	Mdm2 MdmX PPI 68.4 | Mdm2 MdmX conf inactive
CN(C)CCCNS(=O)(=O)c1ccc(N2CCC(c3ccc(Cl)cc3)=N2)cc1	Mdm2 MdmX PPI 100, CSC inhib 112, T cruzi repl 72 | Mdm2 MdmX conf 100 | FLuc counter inactive
CCNC(=O)c1cc2c(=O)n3cccc(C)c3nc2n(CCc2ccccc2)c1=N	none
O=C(OCCNc1nc(-c2ccccc2)nc2ccccc12)c1cccnc1	none
O=C(N/N=C/c1cc(Br)ccc1O)c1cccc(N2CCCC2=O)c1	Mdm2 MdmX PPI 54, Calb FLC 94 | Mdm2 MdmX conf 65 | FLuc counter inactive
O=C(CSc1nc2nn(-c3ccccc3)c(=O)c-2c2n1CCCCC2)Nc1ccc(F)cc1F	none (no result: CSC inhib, T cruzi repl, Calb FLC)
CC(OC(=O)Cn1c(C(F)(F)F)nc2ccccc21)C(N)=O (centres undefined)	none
COc1ccc(NC(=O)CN2C(=O)COc3ccc(S(=O)(=O)N4CCCCC4)cc32)cc1OC	none
O=C(COC(=O)C12CC3CC(CC(C3)C1)C2)Nc1nc2c(F)c(F)c(F)cc2s1	Mdm2 MdmX PPI 58 (no result: CSC inhib, Beta cell apopt) | Mdm2 MdmX conf inactive
COc1ccc(CN2C(=O)CC(Cc3cc(C)cc(C)c3)C2=O)cc1OC (centres undefined)	Calb FLC inconclusive
Cc1nnc(NC(=O)c2nc(S(=O)(=O)Cc3ccccc3)ncc2Cl)s1	Mdm2 MdmX PPI 85 (no result: CSC inhib, Beta cell apopt) | Mdm2 MdmX conf inactive
Oc1c(C(Nc2cccc(C(F)(F)F)c2)c2ccncc2)ccc2cccnc12 (centres undefined)	Mdm2 MdmX PPI 60.5, Beta cell apopt 78.8, T cruzi repl 78.6, Calb FLC 92.7 | Mdm2 MdmX conf 49.0 | FLuc counter inactive
c1ccc2c(NCCc3c[nH]c4ccccc34)c3ccccc3nc2c1	Mdm2 MdmX PPI 100.3, CSC inhib 87.4, T cruzi repl 63.4 (no result: Beta cell apopt) | Mdm2 MdmX conf 60.4 | FLuc counter 54.9
CCOc1ccc(C(=S)NC2CCCCC2)cc1OCC	none
COc1ccc(C(C(=O)NCC2CCCO2)N(Cc2cccs2)C(=O)c2snc(C(N)=O)c2N)cc1OC (centres undefined)	none
CCC(/C=C1\Sc2ccc(OC)cc2N1CCO)=C\c1sc2ccc(OC)cc2[n+]1CCO	Mdm2 MdmX PPI 72 (no result: T cruzi repl, Calb FLC) | Mdm2 MdmX conf inactive
Cc1cc(-c2nnc3n2N=C(c2ccc(-c4ccccc4)cc2)CS3)n[nH]1	Mdm2 MdmX PPI 70 | Mdm2 MdmX conf inactive
COc1ccc(-c2cc(C(=O)NCc3ccco3)c3ccccc3n2)cc1OC	none (no result: CSC inhib, Beta cell apopt)
O=C(CN1C(=O)S/C(=C\c2ccccn2)C1=O)Nc1ccc(F)cc1	none (no result: T cruzi repl)
CCOc1ccc2nc(C)cc(Nc3cccc([N+](=O)[O-])c3)c2c1	Mdm2 MdmX PPI 100 | Mdm2 MdmX conf 100 | FLuc counter 51
COCCCC1CCN(Cc2nc(Cc3ccccc3Cl)no2)CC1	none
O=C(NCc1ccc(F)cc1)c1ccccc1OCc1ccccc1	none
COc1ccccc1-c1cc(C(F)(F)F)nc(S(C)(=O)=O)n1	Mdm2 MdmX PPI 97, CSC inhib 85 | Mdm2 MdmX conf 79 | FLuc counter 53
O=S(=O)(c1ccc(Cl)cc1)c1cnc2ccccc2n1	Mdm2 MdmX PPI 53.1 | Mdm2 MdmX conf inactive
Cc1ccc(N2CCN(C(=O)C3CCCN(c4ncnc5c4nc4n5CCCCC4)C3)CC2)c(C)c1 (centres undefined)	Mdm2 MdmX PPI 72.2 | Mdm2 MdmX conf inactive | FLuc counter 56.5
CCOc1cc(/C=N\NC(=O)Cc2ccccc2)ccc1OCC(=O)Nc1ccc(C)c(C)c1	Mdm2 MdmX PPI 94 (no result: T cruzi repl, Calb FLC) | Mdm2 MdmX conf 75 | FLuc counter 76
C1CCc2c(nnc3c2-c2nonc2CC3)C1	none
COC(=O)c1ccc(NS(=O)(=O)NC(=O)c2c[nH]c3ccccc23)cc1	none
COc1cc(OC)cc(C(=O)O/N=C(\N)c2cccc(C)c2)c1	Mdm2 MdmX PPI 73 | Mdm2 MdmX conf 44 | FLuc counter 105
COc1cc(/C=C/C(=O)O)cc(S(=O)(=O)Nc2ccc3c(c2)OCO3)c1OC	none
NC(N)=N/N=C/c1ccc2cccc(OCc3ccccc3)c2n1	Mdm2 MdmX PPI 50.9, T cruzi repl 56.5 | Mdm2 MdmX conf 60.0 | FLuc counter 81.2
CCC(Oc1ccccc1)C(=O)Nc1nnc(C)s1 (centres undefined)	Calb FLC inconclusive (no result: CSC inhib)
Cc1cc(OC(C)C(=O)NCCCN2CCOCC2)c2c(C)cc(=O)oc2c1 (centres undefined)	none
CC1=C(C(=O)Nc2cccc(F)c2)C(c2ccsc2)C2=C(CC(C)(C)CC2=O)N1 (centres undefined)	Mdm2 MdmX PPI 54 | Mdm2 MdmX conf 54 | FLuc counter 55
CCOc1ccc2nc(C)cc(Nc3ccc(N4CCOCC4)cc3)c2c1	none | Mdm2 MdmX conf inactive
O=C(NC1CC1)C(=O)c1c(-c2ccccc2)[nH]c2ccccc12	none
COC(=O)c1ccc(N2CCOCC2)c(NC(=O)Nc2cccc(OC)c2)c1	none (no result: Beta cell apopt)
Cc1cc2c(c(=O)n1Cc1cccnc1)C(c1ccccc1)C(C#N)=C(N)O2 (centres undefined)	none
CC(C(=O)NCc1ccc2c(c1)OCO2)N(c1ccccc1)S(C)(=O)=O (centres undefined)	none
Cc1cc(Oc2nc3c(C)cccn3c(=O)c2/C=C(\C#N)S(=O)(=O)c2ccccc2)ccc1Cl	Mdm2 MdmX PPI 51.7 | Mdm2 MdmX conf inactive
COc1cc(NS(=O)(=O)c2ccc(OC)c(C)c2C)c(OC)cc1Cl	Mdm2 MdmX PPI 51 | Mdm2 MdmX conf 55 | FLuc counter 63

Assay outcomes deposited in PubChem by several laboratories.
